# High-throughput results: PubChem BioAssay, several laboratories
# ATG4B inhibitor: blocks human ATG4B protease cleavage of LC3 substrate. inhibition, % at 8.33 µM. AID 504462. Q9Y4P1. actives 0.51% (n = 340,000). ATG4B cleavage of LC3-PLA2, NBD-HPC fluorescence, 1 h; in the data active means inhibition above about 40%
# MEKK3 PB1 HTS: MEKK3-MEK5 PB1 interaction, increase or decrease | bead-based flow cytometry, Alexa488-MEK5 binding to MEKK3; actives lie on both sides; 0 = blocked by unlabeled MEK5, 100 = vehicle | binding response (% of control), % at 10 µM | Q99759 | actives 1.4% (n = 290,000);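 active means binding response more than 3 SD above or below the average of its plate-row segment, actives on both sides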;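 further: Alexa488 bead fluorescence after subtracting the streptavidin-only scavenger bead signal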
# MEKK2 WT-MEK5: raises or lowers MEK5 binding to wildtype human MEKK2 PB1 domain; bead flow cytometry, Alexa488-MEK5 binding to MEKK2 WT; actives lie on both sides; binding response (% of control), % at 10 µM; actives 1.1% (n = 290,000); in the data active means binding response below about 67% or above about 130%
# B2AR ag: agonists of human beta-2 adrenergic receptor inducing internalization. response, % (no concentration beside the values). Am2.2-beta2AR cells, FAP receptor internalization, flow cytometry. P07550. actives 0.43% (n = 340,000);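 active means response above a set limit, near 3 SD of response in nonfluorescent compounds, cut at about 42% in these data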
# Target sequence (P07550 whole entry, looked up): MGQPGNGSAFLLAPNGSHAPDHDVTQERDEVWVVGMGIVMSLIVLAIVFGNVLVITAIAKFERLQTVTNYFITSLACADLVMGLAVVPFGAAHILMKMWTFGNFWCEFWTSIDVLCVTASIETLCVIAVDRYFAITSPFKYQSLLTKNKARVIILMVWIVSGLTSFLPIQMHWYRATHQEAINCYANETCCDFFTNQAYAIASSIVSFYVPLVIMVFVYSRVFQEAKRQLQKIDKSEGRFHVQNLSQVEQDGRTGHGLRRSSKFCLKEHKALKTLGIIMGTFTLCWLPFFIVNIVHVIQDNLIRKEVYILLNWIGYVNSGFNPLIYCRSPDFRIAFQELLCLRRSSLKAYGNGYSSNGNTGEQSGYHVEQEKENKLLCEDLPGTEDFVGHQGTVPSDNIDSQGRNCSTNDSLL
# Dynein cargo inh: blocks dynein driven cargo transport along microtubules; 3617.4 mouse cells, GR-EGFP nuclear translocation imaging; test concentration mostly 20 µM; stimulated with dexamethasone, 1 µM; hits give low values; z-score, hits read low; actives 0.47% (n = 220,000); AID 1381;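 active means plate z-score of nuclear minus cytoplasmic receptor signal below a set negative limit, without overly bright fluorescence or cell loss, cut at about -3.5 in these data, passing the limit was not always enough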;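 further: z-score of nuclear minus cytoplasmic ring GR-EGFP intensity difference per well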
#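 medium = tetracycline-free induction medium containing charcoal-stripped FBS | also added = 1.0 µM final dexamethasone stimulus | schedule = 48 h induction, 1 h compound, 30 min dex at 37 °C | technique = fixed, Hoechst-stained cells imaged at 10x for EGFP | measure = GR-EGFP nuclear translocation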
# MEKK2 mut-MEK5: signal of MEK5 binding to mutant human MEKK2 PB1 domain | actives 0.35% (n = 290,000) | percent response, % at 10 µM | bead flow cytometry, Alexa488-MEK5 binding to MEKK2 mutant | AID 1530; in the data active means percent response above about 24%, passing the limit was not always enough
# Beta2AR ag CP1: activates human beta-2 adrenergic receptor | actives 25% (n = 1,100) | shares compounds with B2AR ag | Am2.2-beta2AR cells, FAP surface receptor, flow cytometry; hits give low values | percent response (surface receptor), % at 10 µM | AID 540358;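 active means surface receptor percent response at or below 58%, roughly 3 SD from nonfluorescent compounds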
# B2AR FAP counter: counter-screen for beta-2AR agonists: fluorescence in Am2.2 cells. shares compounds with B2AR ag. calls only at 10 µM. 1,100 tested, under 10 active. FAP fluorogen flow cytometry, fluorescence counterscreen; hits give low values;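 active means percent response below a set limit in fluorescence channel 1 and below 50% in channel 8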
# * = called active by the depositor; i = inactive; x = no result given. Hits are enriched below; roughly 2.9% of the tested compounds scored in any of these assays.
SMILES,ATG4B inhibitor,MEKK3 PB1 HTS,MEKK2 WT-MEK5,B2AR ag,Dynein cargo inh,MEKK2 mut-MEK5,Beta2AR ag CP1,B2AR FAP counter
CN1C(=O)C(=O)/C(=C(/O)c2ccccc2)C1c1ccc(Br)cc1 (stereo not drawn),6,107,111,0,x,6,x,x
COc1ccc(C(=O)NCCN2CCCC2)cc1,1,106,114,-5,x,3,x,x
COc1cc(/C=C2/SC(=S)N(Cc3ccccc3)C2=O)ccc1OCC(=O)O,28,99,81,0,x,-1,x,x
Cc1cc(S(=O)(=O)N2CCCC2)ccc1OCC(=O)Nc1ccccc1,-5,103,102,7,x,6,104,i
COc1ccc(/C=N/NC(=O)Cn2cnc3c2c(=O)n(C)c(=O)n3C)cc1,-5,103,103,-2,-0.17,4,x,x
COc1ncnc2c1oc1nc(C)c3c(c12)CC(C)(C)OC3,11,86,89,9,0.14,-13,79,i
CC(=O)c1ccc(NC(=O)NC2CCCc3ccccc32)cc1 (stereo not drawn),40,102,104,-4,x,6,x,x
COc1ccc(C2Nc3ccccc3C(=O)N2O)cc1CN1CCOCC1 (stereo not drawn),5,110,99,-6,-0.31,0,x,x
C=CCn1c(SCC(=O)Nc2ccc(-c3nc4ccc(C)cc4s3)cc2)nnc1-c1ccncc1,7,99,92,58*,1.9,-1,104,i
CCCCOc1cccc(C(=O)Nc2ccc(NC(=O)c3ccco3)cc2)c1,-2,102,95,69*,x,0,35*,i
Cc1ccc(-c2nc3ncccc3o2)cc1NC(=O)c1sc2ccccc2c1Cl,-4,111,113,45*,-0.69,6,74,i
Cc1ccc(NCCCn2ccc(NC(=O)OCc3ccccc3)nc2=O)cc1C,0,x,x,6,x,x,x,x
CC(NC(=O)COc1ccc(S(=O)(=O)N2CCCC2)cc1)c1ccccc1 (stereo not drawn),-6,103,95,1,x,-1,x,x
CN(CC(=O)N1CCN(c2ccc(F)cc2)CC1)S(=O)(=O)c1ccc(F)cc1,-11,104,102,-3,-0.11,1,120,i
O=C(CN1C(=O)/C(=C\C=C\c2ccccc2)SC1=S)Nc1ccc(F)cc1,-2,95,72,-10,0.0091,-3,x,x
Cc1ccc(CNC(=O)CCCc2c[nH]c3ccccc23)cc1,-16,99,100,52*,x,0,104,i
COc1ccccc1CNC(=O)C1CCN(Cc2nc(-c3cccc(Cl)c3)oc2C)CC1,14,113,134,7,-0.88,25,x,x
CCN(CC)CCNC(=O)CS(=O)Cc1nc(-c2ccc(C)cc2)oc1C (stereo not drawn),-2,97,100,0,-0.8,-2,x,x
OC(CC(O)c1ccccc1)c1ccccc1 (stereo not drawn),-10,x,x,3,x,x,x,x
Cc1ccc(SCc2[nH]nc3c2C2(C(=O)Nc4ccc([N+](=O)[O-])cc42)C(C#N)=C(N)O3)cc1 (stereo not drawn),-17,97,89,84*,0.056,-7,113,i
c1ccc(N2CCN(CC3CCCCC3)CC2)cc1,-3,104,113,-5,x,7,x,x
Cn1c(=N)n(CC(=O)c2ccc(Br)cc2)c2ccccc21,-6,x,x,43*,x,x,16*,i
O=C1CCC/C=C\C[C@H](CC(=O)N(CCO)Cc2ccccc2)C(=O)N2CCC[C@@H]2CO1,-12,x,x,0,x,x,x,x
COc1cc(C=O)c(Br)cc1OCc1ccc(C)cc1,11,83,79,8,-0.36,-13,x,x
COc1ccc(-c2nc(NC(=O)c3cc(C(C)(C)C)nn3C)sc2C)cc1,-6,105,130,29,-1.3,9,80,i
SMILES,ATG4B inhibitor,MEKK3 PB1 HTS,MEKK2 WT-MEK5,B2AR ag,Dynein cargo inh,MEKK2 mut-MEK5,Beta2AR ag CP1,B2AR FAP counter
CC(C)CN(C(=O)c1ccc2c(c1)OCCO2)c1c(N)n(Cc2ccccc2)c(=O)[nH]c1=O,0,x,x,66*,x,x,107,i
CCc1nc(NCc2ccc3c(c2)OCO3)c2oc3ccccc3c2n1,24,99,96,-11,-0.27,3,x,x
CCn1c2ccccc2c2cc(Nc3cc(C)nc4ncnn34)ccc21,3,97,96,42*,-1.1,-2,58,i
CCN(C(=O)CN1C(=O)S/C(=C\c2ccc(F)cc2)C1=O)C1CCS(=O)(=O)C1 (stereo not drawn),-5,96,98,24,x,-1,x,x
CC(C)(C)NC(=S)NNC(=O)c1cccc(Br)c1,-1,105,98,-11,-0.48,1,113,i
Cc1ccccc1N=C/C=C1/C=C(c2ccccc2)OC(C)(C)O1,4,105,101,43*,0.21,2,85,i
C=CCN1C(=O)C2C(C(=O)NC3CCCC3)C3(C)C=CC2(O3)C1C(=O)NC1CCCC1 (stereo not drawn),-4,102,105,-1,x,3,x,x
COc1cccc(-n2c(C)nn(C)c2=O)c1,-6,104,102,-4,x,3,x,x
O=C(CSc1nc2ccccc2c(=O)n1-c1ccccc1)N1CCC1,-7,101,95,-11,-0.54,-5,x,x
Cc1ccc(NC2c3ncccc3C(=O)N2Cc2cccs2)cc1C (stereo not drawn),5,96,92,-9,1.8,-3,x,x
O=C(Nc1ccc(-c2nc3ncccc3o2)cc1)c1ccc([N+](=O)[O-])o1,5,105,106,53*,x,5,28*,i
O=C(CN1C(=O)NC(Cc2c[nH]c3ccccc23)C1=O)Nc1ccc(Br)cc1F (stereo not drawn),-6,x,x,-5,x,x,x,x
CC(=O)c1cccc(S(=O)(=O)N2CCCC(c3nc(-c4ccc(C)o4)no3)C2)c1 (stereo not drawn),2,103,104,54*,-0.42,1,80,i
CCCCn1c(N)c(N(CC)C(=O)C2CCN(C(=O)c3ccccc3C)CC2)c(=O)[nH]c1=O,-2,x,x,-3,x,x,x,x
Cc1ccc(-c2nc3ccccc3c(=O)n2CCCN2CCOCC2)cc1,-13,91,91,-12,-0.64,-2,x,x
